The source of these data is ChEMBL document CHEMBL3860029, “Maximiscin Induces DNA Damage, Activates DNA Damage Response Pathways, and Has Selective Cytotoxic Activity against a Subtype of Triple-Negative Breast Cancer” (J Nat Prod, 2016).

Structures are written as SMILES. The source made the active and inactive calls. The calls are words filed in the database; no cut-off is given here.

The nature of data set [1]: Cytotoxicity against human HCC70 cells after 48 hrs by SRB assay. The following applies: HCC70, 48 h, read-out: LC50 (the source's name). Format: functional. An outline of the steps: (§1)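 Cells grown in RPMI-1640 with 50 µg/mL gentamicin and 10% FBS at 37°C, 5% CO2, and passaged under 3 months after revival. Sulforhodamine B assay after 48 h of compound exposure, with cell density measured at time of treatment (T0). LC50 (50% cell death vs T0) interpolated by nonlinear regression. At least 3 independent experiments, each concentration in triplicate.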
(Sulforhodamine B stains cellular protein and so reports cell mass.)

Data set [2] can be described thus: Cytotoxicity against human BT549 cells after 48 hrs by SRB assay. Format: functional. The following applies: BT-549, 48 h, read-out: LC50 (the source's name). The essentials: as §1
Data set [3] can be described thus: Cytotoxicity against human MDA-MB-453 cells after 48 hrs by SRB assay. The format is functional. The following applies: MDA-MB-453, 48 h, read-out: LC50 (the source's name). An outline of the steps:
(§2)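 Cells grown in IMEM with 25 µg/mL gentamicin and 10% FBS at 37°C, 5% CO2, and passaged under 3 months after revival. Sulforhodamine B assay after 48 h of compound exposure, with cell density measured at time of treatment (T0). LC50 (50% cell death vs T0) interpolated by nonlinear regression. At least 3 independent experiments, each concentration in triplicate.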

The nature of data set [4]: Cytotoxicity against human MDA-MB-468 cells after 48 hrs by SRB assay. Format: functional. The following applies: MDA-MB-468, 48 h, read-out: LC50 (the source's name). An outline of the steps:
as §1

The nature of data set [5]: Cytotoxicity against human MDA-MB-231 cells after 48 hrs by SRB assay. Particulars: MDA-MB-231, 48 h, read-out: LC50 (the source's name). Format: functional. An outline of the steps: as §2
In another data set the test system is BT-549. In words: Selectivity ratio of LC50 for human BT549 cells to LC50 for human MDA-MB-468 cells. The format is functional. The essentials: (§3)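 Both LC50s come from 48 h sulforhodamine B assays, with T0 density measured at treatment. LC50 is 50% cell death vs T0, interpolated by nonlinear regression. At least 3 independent experiments, concentrations in triplicate. MDA-MB-468, HCC70 and BT-549 were grown in RPMI-1640. MDA-MB-231 and MDA-MB-453 were grown in IMEM.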

For data set [6], the target named is Cellular tumor antigen p53 (Homo sapiens) (UniProt P04637). The data set is described as follows: Induction of p53 phosphorylation at serine15 in whole cell human MDA-MB-468 cell lysates at 1 uM by antibody microarray assay. Format: cell-based. Particulars: TDE = time-dependent effect. An outline of the steps: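 MDA-MB-468 whole-cell lysates, prepared as for immunoblotting after early post-treatment time points, applied to a PathScan intracellular signaling antibody array with fluorescent readout. Near-infrared signals imaged and quantified.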
Sequence of Cellular tumor antigen p53 (Homo sapiens) (P04637 whole entry, looked up): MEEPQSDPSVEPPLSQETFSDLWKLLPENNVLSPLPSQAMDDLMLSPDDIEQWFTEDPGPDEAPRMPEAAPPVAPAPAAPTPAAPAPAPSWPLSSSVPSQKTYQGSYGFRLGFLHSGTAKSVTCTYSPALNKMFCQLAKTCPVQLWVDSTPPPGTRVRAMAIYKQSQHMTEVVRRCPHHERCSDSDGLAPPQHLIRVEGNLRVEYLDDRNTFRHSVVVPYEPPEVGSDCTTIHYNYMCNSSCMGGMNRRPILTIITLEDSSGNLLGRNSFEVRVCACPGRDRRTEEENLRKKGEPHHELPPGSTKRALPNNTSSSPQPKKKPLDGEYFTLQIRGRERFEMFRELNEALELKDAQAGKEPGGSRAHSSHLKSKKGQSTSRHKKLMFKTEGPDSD

Data set [7] addresses Serine/threonine-protein kinase Chk2 (Homo sapiens) (UniProt O96017). The data set is described as follows: Induction of CHK2 phosphorylation at T68-residue in human MDA-MB-468 cells at 1 uM after 2 hrs by immunoblot analysis. The format is cell-based. An outline of the steps:
(§4)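 Whole-cell lysates of MDA-MB-468 cells taken after vehicle or compound treatment for the stated times. Lysis buffer held protease inhibitors, PMSF and Na3VO4. Equal protein run on SDS-PAGE, blotted to PVDF and probed for phospho-S345-Chk1, phospho-T68-Chk2 and phospho-S15-p53 alongside total proteins and β-actin. Read by near-infrared fluorescent secondaries.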
(In general: A western blot detects proteins with antibodies after separation by electrophoresis.)

Data set [8] is described as follows: Selectivity ratio of LC50 for human MDA-MB-453 cells to LC50 for human MDA-MB-468 cells. Format: functional. An outline of the steps: as §3
Data set [9] concerns the target T1, Serine/threonine-protein kinase Chk1 (Homo sapiens) (UniProt O14757).
T1 sequence (whole entry): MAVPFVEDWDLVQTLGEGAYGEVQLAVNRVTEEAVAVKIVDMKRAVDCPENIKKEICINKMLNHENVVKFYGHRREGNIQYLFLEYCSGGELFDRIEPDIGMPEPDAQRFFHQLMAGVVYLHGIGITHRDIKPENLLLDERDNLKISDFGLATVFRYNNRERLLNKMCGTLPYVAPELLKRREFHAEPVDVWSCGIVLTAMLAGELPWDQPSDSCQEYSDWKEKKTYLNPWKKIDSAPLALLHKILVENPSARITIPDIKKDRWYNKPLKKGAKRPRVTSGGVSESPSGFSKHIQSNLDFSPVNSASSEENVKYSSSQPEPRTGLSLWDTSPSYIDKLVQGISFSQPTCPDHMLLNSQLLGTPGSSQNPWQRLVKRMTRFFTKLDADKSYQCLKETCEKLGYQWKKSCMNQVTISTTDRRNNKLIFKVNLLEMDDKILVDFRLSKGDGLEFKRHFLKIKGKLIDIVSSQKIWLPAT
In words: Induction of CHK1 phosphorylation at S345-residue in human MDA-MB-468 cells at 1 uM after 4 hrs by immunoblot analysis. The format is cell-based. The essentials:
as §4

For data set [10], the target named is Cellular tumor antigen p53 (Homo sapiens) (UniProt P04637). The data set is described as follows: Induction of p53 phosphorylation at serine15 in human MDA-MB-468 cells after 2 hrs at 1 uM by immunoblot analysis. Format: cell-based. An outline of the steps: as §4
For a further data set, the system named is HCC70. In words: Selectivity ratio of LC50 for human HCC70 cells to LC50 for human MDA-MB-468 cells. Format: functional. An outline of the steps:
as §3

The subject of the next data set is Mus musculus. In words: Toxicity in athymic nude mouse xenografted with human MDA-MB-468 cells assessed as weight loss at 5 mg/kg, ip administered daily for 21 days […] relative to control. Format: organism-based. The following applies: in vivo, 504 h. An outline of the steps:
(§5)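 Female athymic nude mice implanted s.c. bilaterally in each flank with 2 × 10^6 MDA-MB-468 cells in DPBS plus Matrigel. Dosing began at tumor volume of at least 150 mm3, with 7 or 8 tumors/group. Dose was 5 mg/kg i.p. daily for 21 days in 2.5% DMSO/2.5% Kolliphor EL in DPBS; controls untreated. Mice weighed and examined daily; calipers twice weekly; volume = length × width × height.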
(In general: Xenograft models place foreign cells or tissue in a host animal.)

A short description of data set [11]: Cell cycle arrest in human MDA-MB-468 cells assessed as accumulation at G0/G1 phase at 1 to 10 uM after 18 hrs by propidium iodide staining based FACS analysis. The format is functional. An outline of the steps:
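MDA-MB-468 cells (RPMI-1640, 10% FBS, gentamicin) exposed to vehicle (DMSO) or compound for 18 h. Cells harvested and stained with Krishan's reagent (PI). DNA content read on a Muse Cell Analyzer to give phase distribution. n = 3; two-way ANOVA with Dunnett's post-hoc test.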

The test system of data set [12] is MDA-MB-468. In words: Antitumor activity against human MDA-MB-468 cells xenografted in athymic nude mouse assessed as tumor growth inhibition at 5 mg/kg, ip administered daily for 21 days measured on day 21 post dose relative to control. The format is functional, organism-based. The essentials:
as §5

In data set [13] the test system is MDA-MB-468. The data set is described as follows: Induction of DNA double stranded break in human MDA-MB-468 cells assessed as increase in gamma-H2A.X foci at 1 to 10 uM after 18 hrs by nucblue staining based immunofluorescent microscopic analysis. The format is functional, cell-based. The essentials: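 MDA-MB-468 cells on glass coverslips, adhered overnight, then exposed 18 h. Paraformaldehyde fixation, blocking in 10% bovine calf serum/DPBS 20 min at room temperature, then anti-γ-H2A.X in 1% BSA/0.3% Triton X-100. Detection with Alexa Fluor 594 secondary and NucBlue nuclear counterstain at 60× objective. Two independent experiments, each concentration in duplicate.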

A short description of data set [14]: Selectivity ratio of LC50 for human MDA-MB-231 cells to LC50 for human MDA-MB-468 cells. Format: functional. An outline of the steps:
as §3

Sequence of Serine/threonine-protein kinase Chk2 (Homo sapiens) (O96017 whole entry): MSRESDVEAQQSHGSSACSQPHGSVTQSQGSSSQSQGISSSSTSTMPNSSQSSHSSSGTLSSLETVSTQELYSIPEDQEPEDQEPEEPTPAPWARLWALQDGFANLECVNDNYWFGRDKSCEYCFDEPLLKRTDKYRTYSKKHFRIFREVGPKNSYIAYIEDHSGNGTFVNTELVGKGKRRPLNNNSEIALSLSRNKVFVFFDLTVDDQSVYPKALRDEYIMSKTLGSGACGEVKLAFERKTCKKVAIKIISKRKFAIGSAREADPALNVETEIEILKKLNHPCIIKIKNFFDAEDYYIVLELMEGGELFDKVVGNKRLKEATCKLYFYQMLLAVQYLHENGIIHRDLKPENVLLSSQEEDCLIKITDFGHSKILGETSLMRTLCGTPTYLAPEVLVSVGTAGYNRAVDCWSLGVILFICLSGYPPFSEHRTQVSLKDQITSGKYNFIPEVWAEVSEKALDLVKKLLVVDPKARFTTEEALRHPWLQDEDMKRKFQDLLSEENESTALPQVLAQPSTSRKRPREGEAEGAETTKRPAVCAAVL

Consider `CC(=O)O[C@H]1C(=O)[C@@]2(C)[C@H]([C@H](OC(=O)c3ccccc3)[C@]3(O)C[C@H](OC(=O)[C@H](O)[C@@H](NC(=O)c4ccccc4)c4ccccc4)C(C)=C1C3(C)C)[C@]1(OC(C)=O)CO[C@@H]1C[C@@H]2O` [PACLITAXEL], for which the CC50 in [1] is > 31.2 nM; in [2], 18 nM; in data set [3], 8.2 nM; in [4], 9.8 nM; in data set [5], > 62.5 nM.

Turning to `C=C[C@@H]1C[C@H](C)C[C@H](C)[C@H]1c1c(O)ccn(O[C@@H]2C(C(=O)OC)=C[C@@H](O)[C@@H](O)[C@H]2O)c1=O`, the CC50 in data set [1] came to 39000 nM; in data set [2] it was 15000 nM; in data set [3], 15000 nM; in [4], 600 nM; in [5], 60000 nM. Also, the RatioLC50 (in the data set with BT-549; in data set [8]; with HCC70; in data set [14]) was 25 - 100 each time. Also, the Activity entry in data set [6] was “Tde”; with Mus musculus, 12%; in the data set with MDA-MB-468 [13], “Dose-dependent effect”. Besides, the result in data set [7], in [9], in data set [10] and in [11] was Active. Besides, in the data set with MDA-MB-468 [12], the TGI entry is “Active”.
